In ChEMBL document CHEMBL3817745, “Structure-Activity Relationship for the 4(3H)-Quinazolinone Antibacterials” (J Med Chem, 2016):

Legend:
Format in all cases: functional
Klebsiella pneumoniae = experiment: Antibacterial activity against Klebsiella pneumoniae ATCC 700603 incubated for 16 to 20 hrs by microdilution method
Procedure, shortened: (§1)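 CLSI broth microdilution. 2-fold serial dilutions were made in cation-adjusted Mueller–Hinton broth, with 5% lysed horse blood added for Streptococcus strains, in triplicate. Inoculum 5×10^5 CFU/mL. Plates incubated 36 °C for 16–20 h. MIC taken as the lowest concentration visibly inhibiting growth.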

Pseudomonas aeruginosa = experiment: Antibacterial activity against Pseudomonas aeruginosa […] incubated for 16 to 20 hrs by microdilution method; procedure, shortened: as §1
Acinetobacter baumannii = experiment: Antibacterial activity against Acinetobacter baumannii ATCC 17961 incubated for 16 to 20 hrs by microdilution method; procedure, shortened: as §1
Escherichia coli = experiment: Antibacterial activity against Escherichia coli ATCC 25922 incubated for 16 to 20 hrs by microdilution method; procedure, shortened: as §1
Enterococcus faecium = experiment: Antibacterial activity against Enterococcus faecium NCTC 7171 incubated for 16 to 20 hrs by microdilution method; procedure, shortened: as §1
Klebsiella aerogenes = experiment: Antibacterial activity against Enterobacter aerogenes ATCC 35029 incubated for 16 to 20 hrs by microdilution method; procedure, shortened: as §1

Row | SMILES | MIC (Klebsiella pneumoniae) [µg/mL] | MIC (Pseudomonas aeruginosa) [µg/mL] | MIC (Acinetobacter baumannii) [µg/mL] | MIC (Escherichia coli) [µg/mL] | MIC (Enterococcus faecium) [µg/mL] | MIC (Klebsiella aerogenes) [µg/mL]
1 | Cc1ccc(/C=C/c2nc3ccccc3c(=O)n2-c2cccc(O)c2)cc1 | ≥ 16 | ≥ 16 | ≥ 16 | ≥ 16 | ≥ 8 | ≥ 16
2 | COc1ncccc1CNc1cccc(-n2c(/C=C/c3ccc(C#N)cc3)nc3ccccc3c2=O)c1 | ≥ 16 | ≥ 16 | ≥ 16 | ≥ 16 | ≥ 8 | ≥ 16
3 | O=C(O)c1cccc(-n2c(/C=C/c3ccc(Cl)cc3)nc3ccncc3c2=O)c1 | ≥ 16 | ≥ 16 | ≥ 16 | ≥ 16 | ≥ 8 | ≥ 16
4 | CC(=O)Oc1ccc(-n2c(/C=C/c3ccc([N+](=O)[O-])cc3)nc3ccccc3c2=O)cc1 | ≥ 16 | ≥ 16 | ≥ 16 | ≥ 16 | ≥ 8 | ≥ 16
5 | CC(=O)OCC#Cc1ccc(/C=C/c2nc3ccccc3c(=O)n2-c2cccc(C(=O)O)c2)cc1 | ≥ 16 | ≥ 16 | ≥ 16 | ≥ 16 | ≥ 8 | ≥ 16
6 | CC(=O)Oc1cccc(-n2c(/C=C/c3ccc([N+](=O)[O-])cc3)nc3ccccc3c2=O)c1 | ≥ 16 | ≥ 16 | ≥ 16 | ≥ 16 | ≥ 8 | ≥ 16
7 | N#Cc1ccc(/C=C/c2nc3ccccc3c(=O)n2-c2cccc(CC(=O)O)c2)cc1 | ≥ 16 | ≥ 16 | ≥ 16 | ≥ 16 | ≥ 8 | ≥ 16
8 | COC(=O)Nc1cccc(-n2c(/C=C/c3ccc(C#N)cc3)nc3ccccc3c2=O)c1 | ≥ 16 | ≥ 16 | ≥ 16 | ≥ 16 | ≥ 8 | ≥ 16
9 | NC(=O)c1cccc(-n2c(/C=C/c3ccc(F)cc3)nc3ccccc3c2=O)c1 | ≥ 16 | ≥ 16 | ≥ 16 | ≥ 16 | ≥ 8 | ≥ 16
10 | O=c1c2ccccc2nc(/C=C/c2cccc([N+](=O)[O-])c2)n1-c1cccc(O)c1 | ≥ 16 | ≥ 16 | ≥ 16 | ≥ 16 | ≥ 8 | ≥ 16
11 | CS(=O)(=O)NCc1cccc(-n2c(/C=C/c3ccc(C#N)cc3)nc3ccccc3c2=O)c1 | ≥ 16 | ≥ 16 | ≥ 16 | ≥ 16 | ≥ 8 | ≥ 16
12 | CS(=O)(=O)c1ccc(/C=C/c2nc3ccccc3c(=O)n2-c2cccc(C(=O)O)c2)cc1 | ≥ 16 | ≥ 16 | ≥ 16 | ≥ 16 | ≥ 8 | ≥ 16
13 | O=c1c2ccccc2nc(/C=C/c2ccc([N+](=O)[O-])cc2)n1-c1ccccc1O | ≥ 16 | ≥ 16 | ≥ 16 | ≥ 16 | ≥ 8 | ≥ 16
14 | O=c1c2cnccc2nc(/C=C/c2ccc(F)cc2)n1-c1cccc(O)c1 | ≥ 16 | ≥ 16 | ≥ 16 | ≥ 16 | ≥ 8 | ≥ 16
15 | N#Cc1ccc(/C=C/c2nc3ccncc3c(=O)n2-c2cccc(O)c2)cc1 | ≥ 16 | ≥ 16 | ≥ 16 | ≥ 16 | ≥ 8 | ≥ 16
16 | O=c1c2cnccc2nc(/C=C/c2ccc(Cl)cc2)n1-c1cccc(O)c1 | ≥ 16 | ≥ 16 | ≥ 16 | ≥ 16 | ≥ 8 | ≥ 16
17 | N#Cc1ccc(/C=C/c2nc3ccccc3c(=O)n2-c2cccc(F)c2)cc1 | ≥ 16 | ≥ 16 | ≥ 16 | ≥ 16 | ≥ 8 | ≥ 16
18 | O=C(O)c1cccc(-n2c(/C=C/c3ccc(F)cc3)nc3ccncc3c2=O)c1 | ≥ 16 | ≥ 16 | ≥ 16 | ≥ 16 | ≥ 8 | ≥ 16
19 | COC(=O)CCNC(=O)c1cccc(-n2c(/C=C/c3ccc(C#N)cc3)nc3ccccc3c2=O)c1 | ≥ 16 | ≥ 16 | ≥ 16 | ≥ 16 | ≥ 8 | ≥ 16
20 | CC(=O)OCCCn1c(/C=C/c2ccc(C#N)cc2)nc2ccccc2c1=O | ≥ 16 | ≥ 16 | ≥ 16 | ≥ 16 | ≥ 8 | ≥ 16
21 | CC(C)c1ccc(/C=C/c2nc3ccccc3c(=O)n2-c2cccc(O)c2)cc1 | ≥ 16 | ≥ 16 | ≥ 16 | ≥ 16 | ≥ 8 | ≥ 16

Row | SMILES | MIC (Klebsiella pneumoniae) [µg/mL] | MIC (Pseudomonas aeruginosa) [µg/mL] | MIC (Acinetobacter baumannii) [µg/mL] | MIC (Escherichia coli) [µg/mL] | MIC (Enterococcus faecium) [µg/mL] | MIC (Klebsiella aerogenes) [µg/mL]
22 | O=c1c2cc(Br)ccc2nc(/C=C/c2ccc([N+](=O)[O-])cc2)n1-c1cccc(O)c1 | ≥ 16 | ≥ 16 | ≥ 16 | ≥ 16 | ≥ 8 | ≥ 16
23 | O=C(NCCO)c1cccc(-n2c(/C=C/c3ccc(F)cc3)nc3ccccc3c2=O)c1 | ≥ 16 | ≥ 16 | ≥ 16 | ≥ 16 | ≥ 8 | ≥ 16
24 | N#Cc1ccc(/C=C/c2nc3cc(N)ccc3c(=O)n2-c2cccc(C(=O)O)c2)cc1 | ≥ 16 | ≥ 16 | ≥ 16 | ≥ 16 | ≥ 8 | ≥ 16
25 | N#Cc1ccc(/C=C/c2nc3ccncc3c(=O)n2-c2cccc(C(=O)O)c2)cc1 | ≥ 16 | ≥ 16 | ≥ 16 | ≥ 16 | ≥ 8 | ≥ 16
26 | O=C(O)c1cccc(-n2c(/C=C/c3ccc(C#CCO)cc3)nc3ccccc3c2=O)c1 | ≥ 16 | ≥ 16 | ≥ 16 | ≥ 16 | ≥ 8 | ≥ 16
27 | CC(=O)OCc1cccc(-n2c(/C=C/c3ccc(C#N)cc3)nc3ccccc3c2=O)c1 | ≥ 16 | ≥ 16 | ≥ 16 | ≥ 16 | ≥ 8 | ≥ 16
28 | N#Cc1ccc(/C=C/c2nc3ccccc3c(=O)n2-c2cc[nH]n2)cc1 | ≥ 16 | ≥ 16 | ≥ 16 | ≥ 16 | ≥ 8 | ≥ 16
29 | O=c1c2ccccc2nc(/C=C/c2cccc(F)c2)n1-c1cccc(O)c1 | ≥ 16 | ≥ 16 | ≥ 16 | ≥ 16 | ≥ 8 | ≥ 16
30 | O=c1c2ccccc2nc(/C=C/c2ccc(F)cc2)n1-c1cccc([N+](=O)[O-])c1 | ≥ 16 | ≥ 16 | ≥ 16 | ≥ 16 | ≥ 8 | ≥ 16
31 | NC(=O)c1cccc(-n2c(/C=C/c3ccc(F)cc3)nc3ccncc3c2=O)c1 | ≥ 16 | ≥ 16 | ≥ 16 | ≥ 16 | ≥ 8 | ≥ 16
32 | COC(=O)Cc1ccc(/C=C/c2nc3ccccc3c(=O)n2-c2cccc(C(=O)O)c2)cc1 | ≥ 16 | ≥ 16 | ≥ 16 | ≥ 16 | ≥ 8 | ≥ 16
33 | O=C(O)c1cccc(-n2c(/C=C/c3ccc(F)c(F)c3)nc3ccccc3c2=O)c1 | ≥ 16 | ≥ 16 | ≥ 16 | ≥ 16 | ≥ 8 | ≥ 16
34 | CC(C)Nc1cccc(-n2c(/C=C/c3ccc(C#N)cc3)nc3ccccc3c2=O)c1 | ≥ 16 | ≥ 16 | ≥ 16 | ≥ 16 | ≥ 8 | ≥ 16
35 | O=c1c2ccccc2nc(/C=C/c2ccc([N+](=O)[O-])cc2)n1-c1ccc(O)cc1 | ≥ 16 | ≥ 16 | ≥ 16 | ≥ 16 | ≥ 8 | ≥ 16
36 | N#Cc1ccc(/C=C/c2nc3ccccc3c(=O)n2-c2cccc(C(=O)NCCC(=O)O)c2)cc1 | ≥ 16 | ≥ 16 | ≥ 16 | ≥ 16 | ≥ 8 | ≥ 16
37 | O=C(O)c1cccc(-n2c(/C=C/c3ccc(F)c(Cl)c3)nc3ccccc3c2=O)c1 | ≥ 16 | ≥ 16 | ≥ 16 | ≥ 16 | ≥ 8 | ≥ 16
38 | O=c1c2cc(O)ccc2nc(/C=C/c2ccc(F)cc2)n1-c1cccc(O)c1 | ≥ 16 | ≥ 16 | ≥ 16 | ≥ 16 | ≥ 8 | ≥ 16
39 | N#Cc1ccc(/C=C/c2nc3ccncc3c(=O)n2-c2cccc(C(N)=O)c2)cc1 | ≥ 16 | ≥ 16 | ≥ 16 | ≥ 16 | ≥ 8 | ≥ 16
40 | N#Cc1ccc(/C=C/c2nc3ccccc3c(=O)n2-c2cccc([N+](=O)[O-])c2)cc1 | ≥ 16 | ≥ 16 | ≥ 16 | ≥ 16 | ≥ 8 | ≥ 16
41 | Nc1cccc(-n2c(/C=C/c3ccc(F)cc3)nc3ccccc3c2=O)c1 | ≥ 16 | ≥ 16 | ≥ 16 | ≥ 16 | ≥ 8 | ≥ 16
42 | O=c1c2ccccc2nc(/C=C/c2ccc([N+](=O)[O-])cc2)n1-c1cccc(O)c1 | ≥ 16 | ≥ 16 | ≥ 16 | ≥ 16 | ≥ 8 | ≥ 16
